Data taken from ChEMBL document CHEMBL1949601, “γ-Carbolines: a novel class of cannabinoid agonists with high aqueous solubility and restricted CNS penetration” (Bioorg Med Chem Lett, 2012).

Tests used:
[1] = molecular target: Cannabinoid receptor 1 (Rattus norvegicus) (UniProt P20272); test: Agonist activity at CB1 receptor in rat brain tissue relative to control; type: functional, tissue-based
[2] = molecular target: Angiotensin-converting enzyme (Homo sapiens) (UniProt P12821); test: Activity of human ACE at 10 uM
[3] = molecular target: Prostaglandin G/H synthase 1 (Homo sapiens) (UniProt P23219); test: Activity at human COX1 receptor at 10 uM
[4] = molecular target: Adrenergic receptor alpha-1 (Rattus norvegicus) (UniProt P15823+P23944+P43140); test: Activity at rat alpha1adrenergic receptor at 10 uM
[5] = molecular target: Estrogen receptor (Homo sapiens) (UniProt P03372); test: Activity at human ERalpha receptor at 10 uM
[6] = molecular target: Histamine H1 receptor (Homo sapiens) (UniProt P35367); test: Activity at human histamine H1 receptor at 10 uM
[7] = molecular target: Muscarinic acetylcholine receptor M2 (Homo sapiens) (UniProt P08172); test: Activity at human M2 receptor at 10 uM
Sequence of Muscarinic acetylcholine receptor M2 (Homo sapiens) (P08172 whole entry): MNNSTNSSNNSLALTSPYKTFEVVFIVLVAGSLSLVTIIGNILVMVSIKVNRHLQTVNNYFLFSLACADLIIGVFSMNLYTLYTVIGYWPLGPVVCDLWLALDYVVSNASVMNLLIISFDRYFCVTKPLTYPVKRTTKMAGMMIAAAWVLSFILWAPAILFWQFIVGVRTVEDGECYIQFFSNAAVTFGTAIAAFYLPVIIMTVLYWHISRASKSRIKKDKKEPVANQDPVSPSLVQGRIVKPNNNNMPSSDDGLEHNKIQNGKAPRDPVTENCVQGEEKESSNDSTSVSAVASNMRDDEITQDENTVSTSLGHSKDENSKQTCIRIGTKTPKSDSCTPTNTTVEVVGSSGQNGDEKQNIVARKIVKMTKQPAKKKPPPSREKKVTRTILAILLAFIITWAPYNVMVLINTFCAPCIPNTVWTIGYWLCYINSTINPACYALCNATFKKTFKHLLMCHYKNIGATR

[8] = molecular target: Sodium-dependent noradrenaline transporter (Homo sapiens) (UniProt P23975); test: Activity at human NET receptor at 10 uM
Sequence of Sodium-dependent noradrenaline transporter (Homo sapiens) (P23975 whole entry): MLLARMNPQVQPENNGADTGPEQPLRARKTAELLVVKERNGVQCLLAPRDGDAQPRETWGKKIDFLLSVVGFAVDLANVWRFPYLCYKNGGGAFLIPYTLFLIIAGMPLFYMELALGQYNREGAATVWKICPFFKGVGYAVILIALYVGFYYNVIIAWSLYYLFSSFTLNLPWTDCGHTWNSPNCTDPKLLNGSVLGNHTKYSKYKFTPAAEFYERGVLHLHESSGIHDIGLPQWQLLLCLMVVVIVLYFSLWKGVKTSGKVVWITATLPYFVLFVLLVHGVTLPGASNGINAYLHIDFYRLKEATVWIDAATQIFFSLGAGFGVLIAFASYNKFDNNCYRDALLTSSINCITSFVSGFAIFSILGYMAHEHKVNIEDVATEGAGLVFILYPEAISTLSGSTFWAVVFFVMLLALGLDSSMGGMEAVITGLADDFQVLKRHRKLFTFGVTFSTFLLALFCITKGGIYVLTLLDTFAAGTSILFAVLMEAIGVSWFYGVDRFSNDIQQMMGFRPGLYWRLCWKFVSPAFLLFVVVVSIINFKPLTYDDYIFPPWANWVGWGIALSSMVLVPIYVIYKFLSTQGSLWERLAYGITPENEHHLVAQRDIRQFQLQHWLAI

[9] = Activity at Nav site2 receptor at 10 uM
[10] = molecular target: 5-hydroxytryptamine receptor 6 (Homo sapiens) (UniProt P50406); test: Activity at human 5HT6 receptor at 10 uM
[11] = molecular target: Type-1 angiotensin II receptor (Homo sapiens) (UniProt P30556); test: Activity at human AT1 receptor at 10 uM
[12] = molecular target: Bombesin receptor subtype-3 (Homo sapiens) (UniProt P32247); test: Activity at human BRS3 at 10 uM
Sequence of Bombesin receptor subtype-3 (Homo sapiens) (P32247 whole entry): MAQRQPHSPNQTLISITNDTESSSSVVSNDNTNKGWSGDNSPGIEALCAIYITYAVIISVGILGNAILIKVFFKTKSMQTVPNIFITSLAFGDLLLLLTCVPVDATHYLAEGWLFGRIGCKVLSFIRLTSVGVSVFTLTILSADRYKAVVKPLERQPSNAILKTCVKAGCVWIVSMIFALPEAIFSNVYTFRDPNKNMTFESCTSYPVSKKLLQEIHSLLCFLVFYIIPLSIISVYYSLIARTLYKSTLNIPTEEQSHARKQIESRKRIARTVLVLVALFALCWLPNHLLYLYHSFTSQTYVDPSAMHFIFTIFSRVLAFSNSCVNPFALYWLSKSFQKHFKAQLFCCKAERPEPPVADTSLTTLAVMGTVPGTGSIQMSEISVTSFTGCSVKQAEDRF

[13] = molecular target: C-C chemokine receptor type 1 (Homo sapiens) (UniProt P32246); test: Activity at human CCR1 at 10 uM
[14] = molecular target: Corticotropin-releasing factor receptor 1 (Homo sapiens) (UniProt P34998); test: Activity at human CRF1 receptor at 10 uM
Sequence of Corticotropin-releasing factor receptor 1 (Homo sapiens) (P34998 whole entry): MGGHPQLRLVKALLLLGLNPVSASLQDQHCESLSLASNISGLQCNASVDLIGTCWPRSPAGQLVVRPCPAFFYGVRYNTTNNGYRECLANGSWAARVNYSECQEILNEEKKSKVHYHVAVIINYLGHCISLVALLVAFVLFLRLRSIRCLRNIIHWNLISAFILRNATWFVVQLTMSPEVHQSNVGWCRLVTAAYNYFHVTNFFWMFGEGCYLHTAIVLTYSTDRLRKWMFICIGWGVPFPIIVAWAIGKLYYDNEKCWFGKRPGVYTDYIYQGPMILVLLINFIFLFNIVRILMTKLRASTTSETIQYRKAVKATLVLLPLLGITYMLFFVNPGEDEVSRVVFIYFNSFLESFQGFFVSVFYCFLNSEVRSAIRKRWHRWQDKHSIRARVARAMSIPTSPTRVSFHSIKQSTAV

[15] = molecular target: C-X-C chemokine receptor type 6 (Homo sapiens) (UniProt O00574); test: Activity at human CXCR6 receptor at 10 uM
Sequence of C-X-C chemokine receptor type 6 (Homo sapiens) (O00574 whole entry, looked up): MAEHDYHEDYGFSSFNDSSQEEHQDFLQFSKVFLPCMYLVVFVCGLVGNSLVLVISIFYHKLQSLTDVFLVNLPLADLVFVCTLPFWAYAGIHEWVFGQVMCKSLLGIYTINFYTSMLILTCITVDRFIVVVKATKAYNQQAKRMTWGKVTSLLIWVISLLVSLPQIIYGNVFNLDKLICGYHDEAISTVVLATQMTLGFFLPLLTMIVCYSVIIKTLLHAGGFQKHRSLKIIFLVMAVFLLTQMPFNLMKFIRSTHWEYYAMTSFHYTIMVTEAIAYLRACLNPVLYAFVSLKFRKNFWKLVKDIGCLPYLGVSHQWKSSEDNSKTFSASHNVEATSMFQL

[16] = molecular target: Endothelin-1 receptor (Homo sapiens) (UniProt P25101); test: Activity at human ETA receptor at 10 uM
Sequence of Endothelin-1 receptor (Homo sapiens) (P25101 whole entry): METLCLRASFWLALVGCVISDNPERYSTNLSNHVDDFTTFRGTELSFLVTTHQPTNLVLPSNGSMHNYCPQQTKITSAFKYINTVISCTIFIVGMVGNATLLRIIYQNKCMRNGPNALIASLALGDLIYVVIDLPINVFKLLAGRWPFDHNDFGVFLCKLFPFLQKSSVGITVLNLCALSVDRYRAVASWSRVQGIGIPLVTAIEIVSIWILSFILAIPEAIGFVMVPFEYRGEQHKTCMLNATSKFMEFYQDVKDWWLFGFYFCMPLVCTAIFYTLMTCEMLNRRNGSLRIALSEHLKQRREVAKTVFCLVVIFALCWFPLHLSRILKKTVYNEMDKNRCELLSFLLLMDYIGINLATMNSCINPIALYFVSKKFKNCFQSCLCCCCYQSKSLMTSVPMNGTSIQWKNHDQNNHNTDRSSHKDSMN

[17] = molecular target: Growth hormone secretagogue receptor type 1 (Homo sapiens) (UniProt Q92847); test: Activity at human GHS receptor at 10 uM
Sequence of Growth hormone secretagogue receptor type 1 (Homo sapiens) (Q92847 whole entry): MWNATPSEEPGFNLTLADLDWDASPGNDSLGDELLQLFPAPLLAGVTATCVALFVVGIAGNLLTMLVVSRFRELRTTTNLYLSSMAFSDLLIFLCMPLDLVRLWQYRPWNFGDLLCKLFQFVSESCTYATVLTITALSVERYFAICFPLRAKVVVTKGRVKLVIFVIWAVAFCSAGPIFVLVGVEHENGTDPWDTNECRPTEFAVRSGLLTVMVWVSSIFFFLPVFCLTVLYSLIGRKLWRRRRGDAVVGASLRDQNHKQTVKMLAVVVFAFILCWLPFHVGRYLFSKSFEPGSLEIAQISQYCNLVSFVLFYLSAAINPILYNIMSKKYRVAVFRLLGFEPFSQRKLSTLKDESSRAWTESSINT

[18] = molecular target: Melanocortin receptor 4 (Homo sapiens) (UniProt P32245); test: Activity at human MC4 receptor at 10 uM
[19] = molecular target: Melanin-concentrating hormone receptor 1 (Homo sapiens) (UniProt Q99705); test: Activity at human MCH1 receptor at 10 uM
Sequence of Melanin-concentrating hormone receptor 1 (Homo sapiens) (Q99705 whole entry): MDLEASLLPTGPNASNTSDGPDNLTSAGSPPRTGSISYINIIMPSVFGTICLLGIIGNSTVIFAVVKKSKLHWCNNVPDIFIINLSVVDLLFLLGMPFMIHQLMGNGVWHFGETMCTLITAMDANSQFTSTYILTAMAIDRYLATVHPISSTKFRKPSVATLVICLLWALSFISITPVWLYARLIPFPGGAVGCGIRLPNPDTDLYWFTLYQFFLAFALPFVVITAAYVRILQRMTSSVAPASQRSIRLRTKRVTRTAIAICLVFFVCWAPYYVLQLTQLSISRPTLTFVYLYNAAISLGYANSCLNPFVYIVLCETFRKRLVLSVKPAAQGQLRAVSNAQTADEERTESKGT

[20] = molecular target: Adenosine receptor A3 (Rattus norvegicus) (UniProt P28647); test: Activity at rat A3 receptor at 10 uM
[21] = molecular target: Urotensin-2 receptor (Mus musculus) (UniProt Q8VIH9); test: Activity at mouse UT2 receptor at 10 uM
[22] = Clearance in iv dosed Sprague-Dawley rat; type: ADME, organism-based; conditions: in vivo
[23] = molecular target: Cytochrome P450 1A2 (Homo sapiens, UniProt P05177); test: Inhibition of CYP1A2; type: ADME
Sequence of Cytochrome P450 1A2 (P05177 whole entry): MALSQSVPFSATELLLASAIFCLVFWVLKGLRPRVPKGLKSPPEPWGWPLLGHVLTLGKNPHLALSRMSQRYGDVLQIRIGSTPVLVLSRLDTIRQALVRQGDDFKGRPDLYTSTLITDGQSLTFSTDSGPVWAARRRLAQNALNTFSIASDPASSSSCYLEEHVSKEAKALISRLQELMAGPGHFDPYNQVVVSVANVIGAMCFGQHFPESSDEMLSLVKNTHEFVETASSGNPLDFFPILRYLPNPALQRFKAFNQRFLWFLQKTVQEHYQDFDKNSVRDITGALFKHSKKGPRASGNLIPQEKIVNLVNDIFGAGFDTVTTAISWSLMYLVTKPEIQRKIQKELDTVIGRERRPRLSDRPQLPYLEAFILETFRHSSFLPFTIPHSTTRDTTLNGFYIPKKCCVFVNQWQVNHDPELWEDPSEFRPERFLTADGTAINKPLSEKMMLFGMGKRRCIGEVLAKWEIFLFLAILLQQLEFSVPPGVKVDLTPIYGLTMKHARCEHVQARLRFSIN

[24] = molecular target: Cytochrome P450 3A4 (Homo sapiens, UniProt P08684); test: Inhibition of CYP3A4; type: ADME
Sequence of Cytochrome P450 3A4 (P08684 whole entry): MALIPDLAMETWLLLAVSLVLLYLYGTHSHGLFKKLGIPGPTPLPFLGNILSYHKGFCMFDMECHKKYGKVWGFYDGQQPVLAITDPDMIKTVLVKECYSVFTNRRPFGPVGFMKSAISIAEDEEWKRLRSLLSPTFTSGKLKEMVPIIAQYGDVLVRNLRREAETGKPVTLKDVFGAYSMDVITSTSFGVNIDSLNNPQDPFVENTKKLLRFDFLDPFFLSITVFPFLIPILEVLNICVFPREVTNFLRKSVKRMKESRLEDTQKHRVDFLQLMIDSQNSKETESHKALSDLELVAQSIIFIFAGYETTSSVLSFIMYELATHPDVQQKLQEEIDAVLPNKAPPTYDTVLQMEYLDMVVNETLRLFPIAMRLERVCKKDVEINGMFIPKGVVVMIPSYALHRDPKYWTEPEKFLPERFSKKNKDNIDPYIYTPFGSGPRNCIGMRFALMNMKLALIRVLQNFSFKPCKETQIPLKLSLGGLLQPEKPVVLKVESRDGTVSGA

[25] = molecular target: Cannabinoid receptor 1 (Mus musculus, UniProt P47746); test: Agonist activity at CB1 receptor in field-stimulated mouse vas deferens; type: functional, tissue-based
Sequence of Cannabinoid receptor 1 (P47746 whole entry): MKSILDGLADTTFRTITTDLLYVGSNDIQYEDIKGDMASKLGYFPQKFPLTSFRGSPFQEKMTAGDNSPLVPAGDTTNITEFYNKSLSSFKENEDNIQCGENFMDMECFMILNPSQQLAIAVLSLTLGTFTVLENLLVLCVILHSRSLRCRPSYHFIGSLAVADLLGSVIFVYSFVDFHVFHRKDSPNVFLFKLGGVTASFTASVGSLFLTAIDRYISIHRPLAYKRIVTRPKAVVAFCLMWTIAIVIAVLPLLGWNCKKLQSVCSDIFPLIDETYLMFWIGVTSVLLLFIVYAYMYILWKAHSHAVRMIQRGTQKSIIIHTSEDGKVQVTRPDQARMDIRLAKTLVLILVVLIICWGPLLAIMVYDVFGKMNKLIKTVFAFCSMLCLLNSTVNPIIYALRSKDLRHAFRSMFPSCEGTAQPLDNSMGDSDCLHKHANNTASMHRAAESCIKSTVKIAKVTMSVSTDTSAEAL
Method in brief: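 Isolated mouse vas deferens under electrical field stimulation, used as an intact tissue assay of CB1 agonism at the native receptor.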

[26] = test system: Brain; test: Drug uptake in brain of Sprague-Dawley rat at 0.35 to 1.4 mg/kg, sc; type: ADME, organism-based; design: dose 0.35-1.4 mg/kg, route subcutaneous; conditions: in vivo, read-out: Drug uptake
Method in brief: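 Rats dosed sc at 0.35, 0.70 and 1.4 mg/kg in carrageenan model; brain homogenised, protein precipitated with ACN, centrifuged 9000g 30 min at 4 °C, measured by reversed-phase LC–MS/MS against serial-dilution calibration curve; brain corrected for 2% blood contamination.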

[27] = test system: Rattus norvegicus; test: Antihyperalgesic activity in sc dosed Sprague-Dawley rat carrageenan pain model; type: functional, organism-based
Method in brief: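 Rats dosed subcutaneously at 0.35, 0.70 and 1.4 mg/kg in carrageenan inflammatory pain model; reversal of heat hyperalgesia measured. n = 7 per group; mean ± SEM; one-way ANOVA with Holm-Sidak test versus vehicle group.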

Sequence of Cannabinoid receptor 1 (Rattus norvegicus) (P20272 whole entry): as the sequence (P47746 whole entry) above, with D95E counted along it

CCS(=O)(=O)n1c2c(c3cc(C(=O)N4CCC(C)CC4)ccc31)CN(C1CCOCC1)CC2
Emax [1]: 156% | Activity [2]: < 50% | Activity [3]: < 50% | Activity [4]: < 50% | Activity [5]: < 50% | Activity [6]: < 50% | Activity [7]: < 50% | Activity [8]: < 50% | Activity [9]: < 50% | Activity [10]: < 50% | Activity [11]: < 50% | Activity [12]: < 50% | Activity [13]: < 50% | Activity [14]: < 50% | Activity [15]: < 50% | Activity [16]: < 50% | Activity [17]: < 50% | Activity [18]: < 50% | Activity [19]: < 50% | Activity [20]: < 50% | Activity [21]: < 50% | clearance [22]: 28 mL/min/kg | IC50 [23]: > 20 µM | IC50 [24]: > 20 µM | IC50 [25]: 0.0019 µM | concentration [26]: 10 nM | Activity [27]: Dose-dependent effect
